Source: PubChem
ERp5 inh – inhibitors of ERp5-driven insulin aggregation, primary screen, biochemical, turbidity, absorbance 650 nm, single point. Protein disulfide-isomerase A6 (Homo sapiens), Q15084. 90 min. inhibition, % at 9.99 µM. 0.05% of 350,000 active;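 active means mean replicate inhibition above about 25%, with every replicate also reaching it, limit read from the data, passing the limit was not always enough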
Target sequence (Q15084 whole entry, looked up): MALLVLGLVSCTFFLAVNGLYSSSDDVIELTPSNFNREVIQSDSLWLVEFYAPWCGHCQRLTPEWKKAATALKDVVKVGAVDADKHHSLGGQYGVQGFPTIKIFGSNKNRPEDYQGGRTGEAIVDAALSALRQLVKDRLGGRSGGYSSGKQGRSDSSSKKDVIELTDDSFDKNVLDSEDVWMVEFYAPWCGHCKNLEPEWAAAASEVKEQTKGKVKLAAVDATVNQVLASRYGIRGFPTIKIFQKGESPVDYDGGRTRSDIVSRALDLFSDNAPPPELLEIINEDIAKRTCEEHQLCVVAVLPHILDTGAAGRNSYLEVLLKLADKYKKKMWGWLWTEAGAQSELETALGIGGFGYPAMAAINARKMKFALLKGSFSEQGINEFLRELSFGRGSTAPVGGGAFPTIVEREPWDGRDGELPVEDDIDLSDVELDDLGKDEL
INS-1E GSIS act – GLuc luminescence reporter in INS-1E cells, primary screen for activators of glucose-dependent secretion of insulin | 0.61% of 370,000 active | INS-1E GLuc reporter insulin secretion, 2-3 h | activation, % at 16.6 µM | AID 743287, 2014;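 active means lowest replicate activation of at least 40%, so every replicate reaches that level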
HIV Env fusion – inhibitors of HIV-1 Env-driven cell-cell fusion, primary screen, HeLa-JRFL effector, CEM21 target cells, luciferase; AID 651610, 2012; inhibition, % at 12.3 µM; 1.1% of 360,000 active;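 active means mean replicate inhibition score of at least 50 and every replicate individually at or above 50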
FN deposit inh – inhibitors of fibronectin matrix deposition, primary screen, AH1F cells, Alexa488-fibronectin fluorescence, plate reader | AID 743247, 2014 | inhibition, % at 12.6 µM | AH1F fibroblasts, overnight | 0.086% of 350,000 active;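 active means mean inhibition across replicates of 30% or more, regardless of how many single replicates reach that level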
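Assay system: AH1F fibroblasts assembling fluorescent fibronectin matrix; Amount: 10000 AH1F cells per well; Buffer or medium: DMEM, 2% serum; Probe or stimulus: Alexa488-fibronectin, 24 nM final in well; Doses: single compound dose, delivered by pin transfer; Incubation: 1 h adhesion, overnight exposure; Measured by: fluorescence 485/525 nm; Read-out: fibronectin deposition inhibition.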
PDI turbidity – inhibitors of human PDI, primary screen, biochemical, turbidity, single point, plate reader | 0.052% of 350,000 active | inhibition, % at 10 µM | PDI insulin aggregation turbidity, A650, 90 min | AID 588391, 2011 | Protein disulfide-isomerase (Homo sapiens), P07237;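 active means mean inhibition across replicates of 30% or more, whatever share of single replicates reach that level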
A number is an active result; [ ] = dose if it differs, or a comment. The list is not random: actives were taken first. Their share in the collection is about 1.4%.

How did O=C(NCC1CCCO1)C1CCC(N2C(=O)c3ccccc3C2=O)CC1 (stereo not given) do in these assays?
INS-1E GSIS act: 80.6; HIV Env fusion: inactive; FN deposit inh: inactive; PDI turbidity: inactive

How did CN(C)/C=N/C1=C(C#N)C(c2ccc(Br)cc2)c2ccc3ccccc3c2O1 (stereo not given) do in these assays?
ERp5 inh: inactive; HIV Env fusion: 59; FN deposit inh: inactive; PDI turbidity: inactive

How did CCOC(=O)Cn1c(=NC(=O)CN2C(=O)CCC2=O)sc2cc(S(N)(=O)=O)ccc21 do in these assays?
ERp5 inh: inactive; INS-1E GSIS act: inactive; FN deposit inh: inactive; PDI turbidity: inactive

What do the screens show for `CN(C)CC(=O)N[C@H]1CC[C@@H](CCNC(=O)C2CC2)O[C@@H]1CO`?
ERp5 inh: inactive; INS-1E GSIS act: inactive; FN deposit inh: inactive

What do the screens show for `NC(=O)CSc1nc(-c2ccccc2)c(-c2ccccc2)o1`?
INS-1E GSIS act: 72.8; PDI turbidity: inactive

Results for Cc1nn(C)c(C)c1NC(=O)CSc1nc(C2CC2)nc2c1cnn2-c1ccccc1 ?
HIV Env fusion: 56.6; FN deposit inh: inactive; PDI turbidity: inactive

Results for CO[C@H]1CN(C)C(=O)c2ccc(NC(=O)c3ccc(-c4ccccc4)cc3)cc2OC[C@H](C)NC[C@@H]1C ?
ERp5 inh: inactive; INS-1E GSIS act: inactive; FN deposit inh: inactive

Results for C[C@@H]1CN([C@@H](C)CO)C(=O)c2cc(C#C[C@@H](C)O)cnc2O[C@@H]1CN(C)CC1CCOCC1 ?
ERp5 inh: inactive; INS-1E GSIS act: inactive; HIV Env fusion: inactive; FN deposit inh: inactive

What do the screens show for `C[C@H](CO)N1C[C@H](C)[C@H](CN(C)Cc2ccc(C(=O)O)cc2)Oc2ccc(NS(=O)(=O)c3cccs3)cc2CC1=O`?
ERp5 inh: inactive; INS-1E GSIS act: inactive; HIV Env fusion: inactive

Results for O=C(CCN1C(=O)S/C(=C\c2ccc(Cl)cc2)C1=O)Nc1ccc(C(=O)O)cc1 ?
ERp5 inh: inactive; INS-1E GSIS act: inactive; HIV Env fusion: inactive; FN deposit inh: inactive; PDI turbidity: inactive

How did CCCC#Cc1ccc([C@@H]2[C@H](C#N)N(C(=O)CN3CCOCC3)[C@H]2CO)cc1 do in these assays?
ERp5 inh: inactive; INS-1E GSIS act: inactive; HIV Env fusion: inactive; FN deposit inh: inactive

How did O=[N+]([O-])c1ccc(Sc2cccc[n+]2[O-])c2nonc12 do in these assays?
ERp5 inh: inactive; INS-1E GSIS act: inactive; HIV Env fusion: inactive; FN deposit inh: 51; PDI turbidity: inactive

How did COc1cc(NC2c3ncccc3C(=O)N2Cc2ccco2)cc(OC)c1 (stereo not given) do in these assays?
ERp5 inh: inactive; INS-1E GSIS act: inactive; HIV Env fusion: 60; PDI turbidity: inactive

What do the screens show for `C[C@@H]1CCCCO[C@H](CN(C)Cc2ccc(C(F)(F)F)cc2)[C@H](C)CN([C@H](C)CO)C(=O)c2cc(NC(=O)c3ccccc3)ccc2O1`?
ERp5 inh: inactive; INS-1E GSIS act: inactive; HIV Env fusion: 90[16.7 µM]

What do the screens show for `COC(=O)C1CCCCN1C(=O)c1cc(COc2cccc3cnccc23)on1` (stereo not given)?
ERp5 inh: inactive; INS-1E GSIS act: inactive; HIV Env fusion: 64; FN deposit inh: inactive; PDI turbidity: inactive

Results for CC(C)NC(=O)N(C)C[C@@H]1OCCCC[C@H](C)Oc2ccc(NS(=O)(=O)c3cn(C)cn3)cc2C(=O)N([C@@H](C)CO)C[C@@H]1C ?
ERp5 inh: inactive; INS-1E GSIS act: inactive; HIV Env fusion: inactive; FN deposit inh: inactive

What do the screens show for `CCCNC(=O)[C@H]1N[C@H]2c3ccc(C4=CCCC4)c(=O)n3C[C@H]2[C@@H]1CO`?
ERp5 inh: inactive; INS-1E GSIS act: inactive

What do the screens show for `C[C@H](CO)N1C[C@H](C)[C@@H](CN(C)S(=O)(=O)c2ccccc2)Oc2ccc(NC(=O)Nc3ccccc3)cc2CC1=O`?
ERp5 inh: inactive; INS-1E GSIS act: inactive; HIV Env fusion: inactive

How did Cn1c(=O)c2c(nc3n2CCCN3CCc2ccccc2)n(C)c1=O do in these assays?
ERp5 inh: inactive; INS-1E GSIS act: 47.5; HIV Env fusion: inactive; FN deposit inh: inactive; PDI turbidity: inactive

Results for O=c1cc(-c2ccccc2)nc(SCc2ccccc2)[nH]1 ?
INS-1E GSIS act: 78.9; PDI turbidity: inactive

What do the screens show for `COc1ccc(NC(=O)CSc2ncnc3c2sc2ccccc23)c(OC)c1`?
INS-1E GSIS act: 57.9; HIV Env fusion: inactive; FN deposit inh: inactive; PDI turbidity: inactive

Results for C[C@@H]1CN([C@@H](C)CO)C(=O)c2cc(C3=CCCC3)cnc2O[C@@H]1CN(C)Cc1cccc(F)c1 ?
ERp5 inh: inactive; INS-1E GSIS act: inactive; HIV Env fusion: inactive

What do the screens show for `CCOc1cc(OCC)cc(C(=O)Nc2cccnc2)c1`?
ERp5 inh: inactive; INS-1E GSIS act: 40.9; PDI turbidity: inactive

What do the screens show for `CCN1CCN(C(=O)c2cnn3c(C(F)F)cc(-c4ccc(C)cc4)nc23)CC1`?
HIV Env fusion: inactive; FN deposit inh: inactive; PDI turbidity: inactive

What do the screens show for `S=C(NCCCN1CCOCC1)N1CCN(c2nc(-c3ccccc3)cs2)CC1`?
ERp5 inh: inactive; INS-1E GSIS act: inactive; HIV Env fusion: inactive; FN deposit inh: inactive; PDI turbidity: inactive

Results for CO[C@@H]1CN(C)C(=O)c2ccc(NC(=O)c3ccc4c(c3)OCO4)cc2OC[C@@H](C)N(CC2CC2)C[C@H]1C ?
ERp5 inh: inactive; INS-1E GSIS act: inactive; FN deposit inh: inactive

What do the screens show for `C[C@H]1CN([C@@H](C)CO)C(=O)Cc2cc(NC(=O)Nc3cccc4ccccc34)ccc2O[C@@H]1CN(C)S(=O)(=O)c1ccc(F)cc1`?
ERp5 inh: inactive; INS-1E GSIS act: inactive; HIV Env fusion: inactive

How did COc1ccc(CCN=C(N)NS(=O)(=O)c2ccc(C)c(C)c2)cc1OC do in these assays?
ERp5 inh: inactive; INS-1E GSIS act: 90.5; HIV Env fusion: inactive; FN deposit inh: inactive; PDI turbidity: inactive

How did N#Cc1cccc(Oc2ccc(-c3cnc4ccccc4n3)cc2)c1C#N do in these assays?
INS-1E GSIS act: 87; HIV Env fusion: inactive; FN deposit inh: inactive; PDI turbidity: inactive

How did Cc1ccc(NC(=O)Cn2c(=O)cnc3ccccc32)cc1S(=O)(=O)N1CCCCC1 do in these assays?
ERp5 inh: inactive; INS-1E GSIS act: inactive; HIV Env fusion: inactive; FN deposit inh: inactive; PDI turbidity: inactive

What do the screens show for `Cc1ccc(CC2S/C(=N/c3ccccn3)NC2=O)cc1` (stereo not given)?
INS-1E GSIS act: 58.1; PDI turbidity: inactive

What do the screens show for `C[C@@H]1CCCCO[C@H](CN(C)C(=O)Nc2ccc(F)cc2)[C@@H](C)CN([C@@H](C)CO)C(=O)c2cc(NS(C)(=O)=O)ccc2O1`?
ERp5 inh: inactive; INS-1E GSIS act: inactive; HIV Env fusion: inactive

Results for CC[C@@]1(C(=O)OC)N[C@H](CN(C)C(=O)Nc2ccc(C(F)(F)F)cc2)[C@@H]2C(=O)N(Cc3ccccc3)C(=O)[C@@H]21 ?
ERp5 inh: inactive; INS-1E GSIS act: inactive; HIV Env fusion: 85; PDI turbidity: inactive

How did COc1cccc(S(=O)(=O)N2CC3(CN(C(=O)Nc4ccc(F)cc4)[C@H](CO)c4[nH]c5cc(OC)ccc5c43)C2)c1 do in these assays?
INS-1E GSIS act: inactive
